In ChEMBL document CHEMBL4257452, “A mini-library system to investigate non-essential residues of lipid-phosphatidylserine (PS) binding peptide-peptoid hybrid PPS1” (Medchemcomm, 2017):
pIC50: −log10 of the molar value. The source made the active and inactive calls. The calls are words filed in the database; no cut-off is given here. Starred links: 1 amine or outer side, 2 acyl side, 3 side chain; linkers in the order of their positions; H or OH if unused. Positions of bridges follow the written chain, without caps; N, C: chain ends. Non-standard residues stand in square brackets, D forms with d. Residues, ends and D or L forms follow the SMILES beside them. Chains are numbered I, II in the order given. Gly(N-piperonyl) = O=C(O)CNCc1ccc2c(c1)OCO2; X5 = O=C(CN(c1ccc2c(c1)OCCO2)[*:1])[*:2]; N(4-MeOBn)Gly = COc1ccc(CNCC(=O)O)cc1; X11 = Nc1ccc(CN(CC(=O)[*:2])[*:1])cc1; N((CH2)3OiPr)Gly = CC(C)OCCCNCC(=O)O; X3 = CC(c1ccccc1)N(CC(=O)[*:2])[*:1]; X9 = O=C(CN(CCOc1ccccc1)[*:1])[*:2]; X8 = O=C(CN(CC1CCNCC1)[*:1])[*:2]; Nrpe = C[C@@H](NCC(=O)O)c1ccccc1; X10 = CCC(C)CN(CC(=O)[*:2])[*:1]; NAllylGly = C=CCNCC(=O)O; Nlys = NCCCCNCC(=O)O; Nme = COCCNCC(=O)O

What was measured:
[1] = Cytotoxicity against human HBEC3-KT cells assessed as reduction in cell viability at 20 uM after 24 hrs by MTS assay; assay type: cell-based
Method in brief: (§1)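 HCC4017 cells (RPMI, 5% FBS) and HBEC-3KT normal lung cells (KSFM with recombinant human EGF and bovine pituitary extract) were plated at 10 000 cells/well in triplicate and left to adhere overnight. They were exposed to 1 or 20 μM compound for 24 h. MTS reagent was then added for 2 h and absorbance read at 490 nm. Viability is % of untreated control wells.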

HCC4017 [2] = assay: Cytotoxicity against human HCC4017 cells assessed as reduction in cell viability up to 100 uM after 24 hrs by calcein-AM dye based fluorescence assay; assay type: functional; conditions: in the assay text read “up to 50 uM” for “up to 100 uM”
Method in brief: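 HCC4017 cells were seeded at 10 000 cells/well in triplicate, adhered overnight, and treated with a graded series of compounds for 24 h. Medium was replaced with PBS containing calcein AM (1 mM as printed) for 15 min at room temperature. Fluorescence emission was read at 520 nm.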

HCC4017 [3] = assay: Cytotoxicity against human HCC4017 cells assessed as reduction in cell viability at 1 uM after 24 hrs by MTS assay; assay type: functional, cell-based; method in brief: as §1
[4] = Cytotoxicity against human HBEC3-KT cells assessed as reduction in cell viability at 1 uM after 24 hrs by MTS assay; assay type: cell-based; method in brief: as §1
HCC4017 [5] = assay: Cytotoxicity against human HCC4017 cells assessed as reduction in cell viability at 20 uM after 24 hrs by MTS assay; assay type: functional, cell-based; method in brief: as §1
HCC4017 [6] = assay: Cytotoxicity against human HCC4017 cells assessed as reduction in cell viability after 24 hrs by MTS assay; assay type: functional, cell-based; conditions: HCC4017, 24 h
Method in brief: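 HCC4017 lung cancer cells (RPMI, 5% FBS) were seeded at 10 000 cells/well in triplicate and adhered overnight. Purified compounds were given as a concentration gradient for 24 h. MTS reagent was added for 2 h and absorbance read at 490 nm. IC50 was taken from the viability curves.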

Row | SMILES | Activity [1] | Activity (HCC4017 [2]) | Activity (HCC4017 [3]) | Activity [4] | Activity (HCC4017 [5]) | pIC50 (HCC4017 [6])
1 | C=CCNCC(=O)N(CCOC)CC(=O)N(CC=C)CC(=O)N(CCOC)CC(=O)N(CC=C)CC(=O)NCC(=O)NC(CCCCN)C(=O)NC(CCSC)C(=O)NCCCCC(NC(=O)C(CCSC)NC(=O)C(CCCCN)NC(=O)CNC(=O)CN(CC=C)C(=O)CN(CCOC)C(=O)CN(CC=C)C(=O)CN(CCOC)C(=O)CNCC=C)C(N)=O (configuration not stated) (I: H-[NAllylGly][Nme][NAllylGly][Nme][NAllylGly]GKMK-NH2 / II: H-[NAllylGly][Nme][NAllylGly][Nme][NAllylGly]GKM; amide I:9-II:C; configuration not given here) | Non-Toxic | inactive | inactive | Non-Toxic |  | 
2 | COc1ccc(CN(CC(=O)N(CCCCN)CC(=O)N[C@@H](CCCCN)C(=O)N[C@H](CCCCN)C(=O)N[C@@H](CCSC)C(=O)NCCCC[C@H](NC(=O)[C@H](CCSC)NC(=O)[C@@H](CCCCN)NC(=O)[C@H](CCCCN)NC(=O)CN(CCCCN)C(=O)CN(Cc2ccc(OC)cc2)C(=O)CN(C(=O)CN(Cc2ccc3c(c2)OCO3)C(=O)CN[C@H](C)c2ccccc2)[C@H](C)c2ccccc2)C(N)=O)C(=O)CN(C(=O)CN(Cc2ccc3c(c2)OCO3)C(=O)CN[C@H](C)c2ccccc2)[C@H](C)c2ccccc2)cc1 (I: H-[Nrpe][Gly(N-piperonyl)][Nrpe][N(4-MeOBn)Gly][Nlys]K[dK]MK-NH2 / II: H-[Nrpe][Gly(N-piperonyl)][Nrpe][N(4-MeOBn)Gly][Nlys]K[dK]M; amide I:9-II:C) | Non-Toxic | Active | inactive | Non-Toxic | Active | 
3 | COc1ccc(CN(CC(=O)N(CC(=O)N[C@@H](CCCCN)C(=O)N[C@H](CCCCN)C(=O)N[C@@H](CCSC)C(=O)NCCCC[C@H](NC(=O)[C@H](CCSC)NC(=O)[C@@H](CCCCN)NC(=O)[C@H](CCCCN)NC(=O)CN(C(=O)CN(Cc2ccc(OC)cc2)C(=O)CN(C(=O)CN(Cc2ccc3c(c2)OCO3)C(=O)CN[C@H](C)c2ccccc2)[C@H](C)c2ccccc2)c2ccc3c(c2)OCCO3)C(N)=O)c2ccc3c(c2)OCCO3)C(=O)CN(C(=O)CN(Cc2ccc3c(c2)OCO3)C(=O)CN[C@H](C)c2ccccc2)[C@H](C)c2ccccc2)cc1 (I: H-[Nrpe][Gly(N-piperonyl)][Nrpe][N(4-MeOBn)Gly][X5]K[dK]MK-NH2 / II: H-[Nrpe][Gly(N-piperonyl)][Nrpe][N(4-MeOBn)Gly][X5]K[dK]M; amide I:9-II:C) | Non-Toxic |  | inactive | Non-Toxic | Active | 
4 | COc1ccc(CN(CC(=O)NC(Cc2ccccc2)C(=O)NC(CCCCN)C(=O)NC(CCCCN)C(=O)NC(CCSC)C(=O)NCCCCC(NC(=O)C(CCSC)NC(=O)C(CCCCN)NC(=O)C(CCCCN)NC(=O)C(Cc2ccccc2)NC(=O)CN(Cc2ccc(OC)cc2)C(=O)CN(C(=O)CN(Cc2ccc3c(c2)OCO3)C(=O)CNC(C)c2ccccc2)C(C)c2ccccc2)C(N)=O)C(=O)CN(C(=O)CN(Cc2ccc3c(c2)OCO3)C(=O)CNC(C)c2ccccc2)C(C)c2ccccc2)cc1 (configuration not stated) (I: H-[X3][Gly(N-piperonyl)][X3][N(4-MeOBn)Gly]FKKMK-NH2 / II: H-[X3][Gly(N-piperonyl)][X3][N(4-MeOBn)Gly]FKKM; amide I:9-II:C; configuration not given here) | Non-Toxic |  | inactive | Non-Toxic | Active | 5.00 to 5.15
5 | COc1ccc(CN(CC(=O)NC(C(=O)NC(CCCCN)C(=O)NC(CCCCN)C(=O)NC(CCSC)C(=O)NCCCCC(NC(=O)C(CCSC)NC(=O)C(CCCCN)NC(=O)C(CCCCN)NC(=O)C(NC(=O)CN(Cc2ccc(OC)cc2)C(=O)CN(C(=O)CN(Cc2ccc3c(c2)OCO3)C(=O)CNC(C)c2ccccc2)C(C)c2ccccc2)C(C)O)C(N)=O)C(C)O)C(=O)CN(C(=O)CN(Cc2ccc3c(c2)OCO3)C(=O)CNC(C)c2ccccc2)C(C)c2ccccc2)cc1 (configuration not stated) (I: H-[X3][Gly(N-piperonyl)][X3][N(4-MeOBn)Gly]TKKMK-NH2 / II: H-[X3][Gly(N-piperonyl)][X3][N(4-MeOBn)Gly]TKKM; amide I:9-II:C; configuration not given here) |  |  |  |  | Active | 4.85
6 | COc1ccc(CN(CC(=O)N(CCCOC(C)C)CC(=O)NC(CCCCN)C(=O)NC(CCCCN)C(=O)NC(CCSC)C(=O)NCCCCC(NC(=O)C(CCSC)NC(=O)C(CCCCN)NC(=O)C(CCCCN)NC(=O)CN(CCCOC(C)C)C(=O)CN(Cc2ccc(OC)cc2)C(=O)CN(C(=O)CN(Cc2ccc3c(c2)OCO3)C(=O)CNC(C)c2ccccc2)C(C)c2ccccc2)C(N)=O)C(=O)CN(C(=O)CN(Cc2ccc3c(c2)OCO3)C(=O)CNC(C)c2ccccc2)C(C)c2ccccc2)cc1 (configuration not stated) (I: H-[X3][Gly(N-piperonyl)][X3][N(4-MeOBn)Gly][N((CH2)3OiPr)Gly]KKMK-NH2 / II: H-[X3][Gly(N-piperonyl)][X3][N(4-MeOBn)Gly][N((CH2)3OiPr)Gly]KKM; amide I:9-II:C; configuration not given here) | Non-Toxic | Active | inactive | Non-Toxic | Active | 5.00 to 5.15
7 | COc1ccc(CN(CC(=O)N(CCCCN)CC(=O)NC(CCCCN)C(=O)NC(CCCCN)C(=O)NCCCCC(NC(=O)C(CCCCN)NC(=O)C(CCCCN)NC(=O)CN(CCCCN)C(=O)CN(Cc2ccc(OC)cc2)C(=O)CN(C(=O)CN(Cc2ccc3c(c2)OCO3)C(=O)CNC(C)c2ccccc2)C(C)c2ccccc2)C(N)=O)C(=O)CN(C(=O)CN(Cc2ccc3c(c2)OCO3)C(=O)CNC(C)c2ccccc2)C(C)c2ccccc2)cc1 (configuration not stated) (I: H-[X3][Gly(N-piperonyl)][X3][N(4-MeOBn)Gly][Nlys]KKK-NH2 / II: H-[X3][Gly(N-piperonyl)][X3][N(4-MeOBn)Gly][Nlys]KK; amide I:8-II:C; configuration not given here) |  | Active |  |  | Active | 
8 | COc1ccc(CN(CC(=O)N(CC(=O)NC(CCCCN)C(=O)NC(CCCCN)C(=O)NC(CCSC)C(=O)NCCCCC(NC(=O)C(CCSC)NC(=O)C(CCCCN)NC(=O)C(CCCCN)NC(=O)CN(CC2CCNCC2)C(=O)CN(Cc2ccc(OC)cc2)C(=O)CN(C(=O)CN(Cc2ccc3c(c2)OCO3)C(=O)CNC(C)c2ccccc2)C(C)c2ccccc2)C(N)=O)CC2CCNCC2)C(=O)CN(C(=O)CN(Cc2ccc3c(c2)OCO3)C(=O)CNC(C)c2ccccc2)C(C)c2ccccc2)cc1 (configuration not stated) (I: H-[X3][Gly(N-piperonyl)][X3][N(4-MeOBn)Gly][X8]KKMK-NH2 / II: H-[X3][Gly(N-piperonyl)][X3][N(4-MeOBn)Gly][X8]KKM; amide I:9-II:C; configuration not given here) |  |  |  |  | Active | 
9 | COc1ccc(CN(CC(=O)N(CCOc2ccccc2)CC(=O)NC(CCCCN)C(=O)NC(CCCCN)C(=O)NC(CCSC)C(=O)NCCCCC(NC(=O)C(CCSC)NC(=O)C(CCCCN)NC(=O)C(CCCCN)NC(=O)CN(CCOc2ccccc2)C(=O)CN(Cc2ccc(OC)cc2)C(=O)CN(C(=O)CN(Cc2ccc3c(c2)OCO3)C(=O)CNC(C)c2ccccc2)C(C)c2ccccc2)C(N)=O)C(=O)CN(C(=O)CN(Cc2ccc3c(c2)OCO3)C(=O)CNC(C)c2ccccc2)C(C)c2ccccc2)cc1 (configuration not stated) (I: H-[X3][Gly(N-piperonyl)][X3][N(4-MeOBn)Gly][X9]KKMK-NH2 / II: H-[X3][Gly(N-piperonyl)][X3][N(4-MeOBn)Gly][X9]KKM; amide I:9-II:C; configuration not given here) |  |  |  |  | Active | 
10 | CCC(C)CN(CC(=O)NC(CCCCN)C(=O)NC(CCCCN)C(=O)NC(CCSC)C(=O)NCCCCC(NC(=O)C(CCSC)NC(=O)C(CCCCN)NC(=O)C(CCCCN)NC(=O)CN(CC(C)CC)C(=O)CN(Cc1ccc(OC)cc1)C(=O)CN(C(=O)CN(Cc1ccc2c(c1)OCO2)C(=O)CNC(C)c1ccccc1)C(C)c1ccccc1)C(N)=O)C(=O)CN(Cc1ccc(OC)cc1)C(=O)CN(C(=O)CN(Cc1ccc2c(c1)OCO2)C(=O)CNC(C)c1ccccc1)C(C)c1ccccc1 (configuration not stated) (I: H-[X3][Gly(N-piperonyl)][X3][N(4-MeOBn)Gly][X10]KKMK-NH2 / II: H-[X3][Gly(N-piperonyl)][X3][N(4-MeOBn)Gly][X10]KKM; amide I:9-II:C; configuration not given here) |  |  |  |  | Active | 
11 | COc1ccc(CN(CC(=O)N(CC(=O)NC(CCCCN)C(=O)NC(CCCCN)C(=O)NC(CCSC)C(=O)NCCCCC(NC(=O)C(CCSC)NC(=O)C(CCCCN)NC(=O)C(CCCCN)NC(=O)CN(Cc2ccc(N)cc2)C(=O)CN(Cc2ccc(OC)cc2)C(=O)CN(C(=O)CN(Cc2ccc3c(c2)OCO3)C(=O)CNC(C)c2ccccc2)C(C)c2ccccc2)C(N)=O)Cc2ccc(N)cc2)C(=O)CN(C(=O)CN(Cc2ccc3c(c2)OCO3)C(=O)CNC(C)c2ccccc2)C(C)c2ccccc2)cc1 (configuration not stated) (I: H-[X3][Gly(N-piperonyl)][X3][N(4-MeOBn)Gly][X11]KKMK-NH2 / II: H-[X3][Gly(N-piperonyl)][X3][N(4-MeOBn)Gly][X11]KKM; amide I:9-II:C; configuration not given here) |  |  |  |  | Active | 
